hERG rescue: hERG (human) protection from proarrhythmic block; Q12809; CHO-hERG, FluxOR thallium flux, dofetilide IC70 present; activation (rescue from dofetilide block), less the hit threshold, % at 10 µM; 310,000 tested, 0.51% active;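 active = activation above the mean of controls blocked by dofetilide plus 5 SD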;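 note: thallium influx through hERG after potassium depolarization seen as dye fluorescence rise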
KCNQ1 inh: human KCNQ1 channel inhibition. CHO-K1 KCNQ1, FluxOR thallium flux fluorescence; stronger effect = higher value. B-score at 10 µM. 310,000 tested, 1.3% active. P51787. AID 2642;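 active = compounds whose thallium flux B-score, printed positive for inhibition, exceeds three library SD while starting fluorescence stays within three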;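 note: channel opened by potassium depolarization with thallium stimulus after 20 min compound exposure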
KCNQ1 act: potentiates or activates the human KCNQ1 potassium channel | 310,000 tested, 0.35% active | B-score at 10 µM | P51787 | CHO-K1 KCNQ1, thallium flux FluxOR fluorescence; stronger effect = higher value;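 active = fluorescence ratio B-score, a plate-corrected score, at least three library SD, with initial intensity B-score within 5 SD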
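Medium – assay buffer, equal DMSO in all wells · Material – CHO-K1 cell line with stable KCNQ1 potassium channel expression · Signal – kinetic FluxOR thallium fluorescence, 10-s 1-Hz baseline, 110-s post-stimulus read · Compound – single concentration per compound, DMSO matched to controls · Schedule – 37 °C overnight plating, 90-min dark dye load, 20-min compound pretreatment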
KCNK9 inh: inhibitors of human KCNK9 two-pore domain potassium channel | Q9NPC2 | HEK293 KCNK9, FluxOR thallium flux fluorescence; stronger effect = lower value | B-score at 10 µM | 310,000 tested, 1.2% active | AID 488922;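 active = ratio B-score over 3 SD below the library mean, with starting fluorescence within 5 SD of its mean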;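 note: negative B-score means less thallium flux so channel inhibition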
Target sequence (Q9NPC2 whole entry, looked up, the tested form may be a part): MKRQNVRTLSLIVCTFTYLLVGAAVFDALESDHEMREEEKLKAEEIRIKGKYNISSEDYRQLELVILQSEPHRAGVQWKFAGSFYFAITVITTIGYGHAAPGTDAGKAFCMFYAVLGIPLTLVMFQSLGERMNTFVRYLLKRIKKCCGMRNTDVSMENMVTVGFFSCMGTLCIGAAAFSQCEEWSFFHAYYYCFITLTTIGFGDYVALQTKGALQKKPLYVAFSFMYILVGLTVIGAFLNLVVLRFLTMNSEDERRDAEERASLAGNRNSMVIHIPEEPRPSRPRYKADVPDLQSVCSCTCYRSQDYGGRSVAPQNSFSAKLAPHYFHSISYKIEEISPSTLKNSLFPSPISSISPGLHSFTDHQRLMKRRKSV
KCNK3 block: human KCNK3 channel inhibition, primary screen. O14649. CHO-KCNK3 thallium flux, FluxOR fluorescence; stronger effect = lower value. B-score at 10 µM. 340,000 tested, 0.84% active. AID 602410;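 active = B-score under library mean minus 4 SD, starting fluorescence ratio at most library mean plus 5 SD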;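 note: more negative B-score means stronger inhibition of thallium flux through KCNK3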
KCNK9 block conf: confirmation of human KCNK9 potassium channel inhibitors | shares compounds with KCNK9 inh | HEK293 KCNK9 cells, FluxOR thallium flux fluorescence | inhibition, % at 10 µM | 4,900 tested, 43% active | AID 492992;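 active = thallium signal inhibited by more than 5 SD of the compound-free buffer control wells, on both duplicate plates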;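 note: 0% = assay buffer control wells without compound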
Kir21 sel: mouse Kir2.1 off-target activity of KCNK9 modulators | shares compounds with KCNK9 inh | 4,900 tested, 4% active | AID 492993 | inhibition, % at 10 µM | Kir2.1 cells, FluxOR thallium flux fluorescence;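 active = thallium signal drop more than 5 SD beyond the mean of the no-compound control wells, seen in both duplicate plates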;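 note: signal is fluorescence rise after thallium addition divided by baseline fluorescence; plate controls were assay buffer only for no effect and full block by chlorpromazine control for full effect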
KCNK9 uninduced: second counter-screen for KCNK9 modulators: effect in non-induced cells; AID 492997; shares compounds with KCNK9 inh; non-induced KCNK9-HEK293, FluxOR thallium flux; inhibition, % at 10 µM; 4,900 tested, 40% active;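 active = thallium signal drop beyond 5 SD of the untreated control mean, on both duplicate plates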;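 note: plate controls were buffer only IC0 wells for no effect and SID17386958 at its maximal inhibitory level for full effect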
An asterisk follows results filed as active; i = inactive; . = no result given. Most compounds without a hit are left out; they make up all but 3.1% or so of the library.

SMILES	hERG rescue	KCNQ1 inh	KCNQ1 act	KCNK9 inh	KCNK3 block	KCNK9 block conf	Kir21 sel	KCNK9 uninduced
COc1ccc(CN=Cc2c(C(F)(F)F)[nH][nH]c2=O)cc1	-10	i	i	-11*	i	27%*	i	i
CCC(C)n1c(C)cc(=O)n1C(C)CC (stereo not given)	.	.	.	.	i	.	.	.
CN1C2CCC1CC(NC(=O)CSCc1ccc(Cl)cc1Cl)C2 (stereo not given)	-3	i	i	i	i	.	.	.
CC1CCCCC12NC(=O)N(CC(=O)OCC(=O)c1ccc(OC(F)F)cc1OC(F)F)C2=O (stereo not given)	-6	i	i	i	i	.	.	.
CC(=O)N1N=C(c2ccccc2)CC1c1cn(Cc2ccccc2)c2ccccc12 (stereo not given)	-8	i	i	-8.4*	i	38%*	i	34%*
Cc1[nH]c2ccc(F)cc2c1CCN(Cc1cccnc1)C(=S)Nc1cccc(F)c1	-6	i	i	-9.1*	i	42%*	i	44%*
O=C(Nc1cc(Sc2ccccn2)cc([N+](=O)[O-])c1)c1cccc(F)c1	-13	i	i	i	i	.	.	.
Cc1ccc(OCCC(=O)OCC(=O)Nc2ccc(C)c(S(=O)(=O)N3CCOCC3)c2)cc1	.	.	.	.	i	.	.	.
O=C(CCc1ccco1)CCc1ccco1	.	.	.	.	i	.	.	.
Oc1ccccc1-c1nc(N2CCCC2)c2ccccc2n1	-4	i	i	i	i	.	.	.
CC(C)Oc1ccc(Cn2c(=O)sc3ccccc32)cc1	-6	i	i	i	i	i	i	30%*
CSc1ccc(NC(=O)NCCCN2CCC(Cc3ccccc3)CC2)cc1	-20	i	i	i	i	.	.	.
Cc1ccc(-c2noc(CSc3nnc(CCc4ccccc4)n3-c3ccccc3)n2)cc1	-10	i	i	-10*	i	i	i	36%*
Cc1ccccc1OCC(=O)NC(=S)Nc1ccc(Br)c(C)n1	-4	i	i	i	i	.	.	.
CC(C)c1ccc(NC(=O)c2cccc(Br)c2)cc1	-8	i	i	-8.8*	i	38%*	i	i
COc1ccc(S(=O)(=O)N2CCOCC2)cc1NC(=O)/C=C/c1ccccc1	.	.	.	.	i	.	.	.
O=C(c1ccc([N+](=O)[O-])c(CS(=O)(=O)c2ccc(Cl)cc2)c1)N1CCCCC1	-2	i	i	i	i	.	.	.
CC(Nc1ccc(Br)cc1)C(=O)Nc1cccc(S(=O)(=O)N2CCOCC2)c1 (stereo not given)	.	.	.	.	i	.	.	.
Cc1ccccc1N1CCN(CCN2C(=O)CC(=C3c4ccccc4-c4ccccc43)C2=O)CC1	-14	i	i	i	i	.	.	.
Cc1cc(=O)oc2cc(OC(C)C)ccc12	-13	i	i	i	i	.	.	.
CC12c3ccccc3C(c3ccccc31)C1C(=O)N(c3ccncc3)C(=O)C12 (stereo not given)	-7	i	i	i	i	.	.	.
CCOC(=O)/C(C(N)=NCC(C)C)=C(/O)c1ccccc1	-5	i	i	i	i	.	.	.
CC1(C)CC(NC(=O)C2CCC(=O)N(C3CC3)C2)CC(C)(C)C1 (stereo not given)	-9	i	i	i	i	.	.	.
Cc1cc(NCCNC2=CC(=O)CCC2)nc2ccccc12	-5	i	i	i	i	.	.	.
O=C1/C(=C/c2cccc(F)c2)SC(=S)N1NS(=O)(=O)c1ccccc1	-2	i	i	i	i	i	i	i
SMILES	hERG rescue	KCNQ1 inh	KCNQ1 act	KCNK9 inh	KCNK3 block	KCNK9 block conf	Kir21 sel	KCNK9 uninduced
COCCN1CC(CNC(=O)c2cc(COc3ccccc3SC)on2)CC1=O (stereo not given)	-5	i	i	i	i	.	.	.
O=C(Nc1nnc(-c2ccc3c(c2)CCCC3)o1)c1ccc(Cl)cc1Cl	19*	i	52*	i	i	i	i	i
CCOC(=O)c1sc(N2C(=O)C(O)=C(C(=O)c3ccco3)C2c2cccc([N+](=O)[O-])c2)nc1C (stereo not given)	-11	i	i	i	i	.	.	.
CC(C)CNC(=S)N1CCC(Cc2ccccc2)CC1	-14	i	i	i	i	.	.	.
CC(C)COc1ccc(CSCCNC(=S)Nc2ccccc2)cc1	-16	9*	i	i	i	i	i	i
CC(C)C(=O)Nc1nc(-c2ccc3c(c2)CCN3C(=O)C2CC2)cs1	-17	i	i	-8.9*	i	i	i	i
O=[N+]([O-])c1cc(/C=N/OCc2c(Cl)cccc2Cl)ccc1N1CCOCC1	-14	i	i	i	i	i	i	i
NNC(=O)c1c(O)c2cccc3c2n(c1=O)CCC3	-3	i	i	i	i	.	.	.
O=C1c2ccccc2C2=Nc3ccccc3SC(c3cccc(F)c3)C12 (stereo not given)	-4	i	i	-15*	i	56%*	i	56%*
NS(=O)(=O)c1ccc(NCc2cc(Cl)ccc2OCc2ccc(F)cc2)cc1	-7	i	i	-13*	i	50%*	i	42%*
CS(=O)c1ccccc1-c1nc(-c2ccc([N+](=O)[O-])cc2)no1 (stereo not given)	.	.	.	.	i	.	.	.
COc1cc2c(cc1OC)-c1nnc(-c3ccco3)n1C1(CCCC1)C2	-8	i	i	-13*	i	46%*	i	28%*
CCc1cccc(NC(=S)N2CCC(c3ccccc3)C2)c1 (stereo not given)	-10	i	i	i	i	i	i	i
CCOC(=O)N1CCN(C(=O)C2CCN(C(=O)c3ccccc3C)CC2)CC1	.	.	.	.	i	.	.	.
O=[N+]([O-])c1ccc(O)c(Nc2ncnc3ccccc23)c1	-3	i	i	i	i	.	.	.
O=C(CSc1ccc(F)cc1)NC12CC3CC(CC(C3)C1)C2	-12	i	i	i	i	.	.	.

Bioassay records deposited in PubChem by Johns Hopkins Ion Channel Center.
